What is called IC50 is the concentration that gives 50% inhibition. A word on the inhibition: it is the share of the control response that was lost under treatment.

This note sets out measurements from ChEMBL document CHEMBL1143430, “Synthesis and free radical scavenging activity of some new spiropyranocoumarins” (Bioorg Med Chem Lett, 2008).

Experiment [1] deals with Radical scavenging activity. The experiment can be described thus: Antioxidant activity assessed as DPPH free radical scavenging activity after 20 mins. Format: functional. In a few lines: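 Test compound at 5–200 μM mixed with an equal volume of 200 μM DPPH in ethanol, incubated 20 min at room temperature; absorbance read at 517 nm (also at 30, 45 and 60 min). IC50 = concentration giving 50% inhibition of 200 μM DPPH, from linear regression over at least five concentrations in triplicate; mean ± SD of at least three experiments.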
For orientation: The DPPH test is a chemical assay of radical scavenging.

The nature of experiment [2]: Antioxidant activity assessed as inhibition of xanthine-xanthine oxidase generated superoxide anion radical production at 0.5 mM. Type of experiment: functional. In a few lines: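 Superoxide generated enzymically by xanthine oxidase (0.07 U ml⁻¹, added to start the reaction) with 200 μM xanthine and 600 μM NBT in 0.1 phosphate buffer, pH 7.4. Read-out was the NBT reduction product.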

With `O=c1cc(O)c2ccc3c(c2o1)C=CC1(CCCC1)O3`, the IC50 in experiment [1] was found to be 182 µM. The inhibition in experiment [2] was below 10%. For `O=c1cc(O)c2ccc3c(c2o1)C=CC1(CCCCC1)O3` the same measures were 201 µM and below 10%. Consider `O=c1cc(O)c2ccccc2o1` [4-HYDROXYCOUMARINS], for which the IC50 in experiment [1] was found to be 124 µM. Also, in experiment [2], the inhibition was 19.4%. In the case of `Oc1ncnc2[nH]ncc12`, in experiment [2], the inhibition was 42.3%.

For the molecule `O=c1cc(O)c2ccc3c(c2o1)C=CC1(O3)C2CC3CC(C2)CC1C3` (configuration not stated), the IC50 in experiment [1] turned out to be 130 µM. In addition, the inhibition in experiment [2] amounted to 37.3%. For `O=c1cc(O)c2ccc3c(c2o1)[C@@H](O)[C@@H](O)C1(CCCC1)O3` the same measures were 97.8 µM and 63.5%. For `O=c1cc(O)c2ccc3c(c2o1)[C@@H](O)[C@@H](O)C1(CCCCC1)O3` the same measures were 161 µM and 51.7%. Regarding `Cc1cc(C(C)(C)C)c(O)c(C(C)(C)C)c1` [BUTYLATED HYDROXYTOLUENE], the IC50 in experiment [1] is 83.8 µM. In the case of `O=c1cc(O)c2ccc3c(c2o1)[C@@H](O)[C@@H](O)C1(O3)C2CC3CC(C2)CC1C3` (some centres not stated), the half-inhibitory concentration (IC50) in experiment [1] stood at 166 µM. For the same molecule, the inhibition in experiment [2] was determined as 48.3%.

For the molecule `O=c1cc(O)c2ccc3c(c2o1)C=CC1(CCCCCC1)O3`, the IC50 in experiment [1] turned out to be 202 µM. In addition, the inhibition in experiment [2] was below 10%. Taken in the same sequence, the figures for `O=c1ccc2ccc(O)cc2o1` [UMBELLIFERONE] were above 400 µM and 32.6%. Taken in the same sequence, the figures for `O=c1cc(O)c2ccc3c(c2o1)[C@@H](O)[C@@H](O)C1(CCCCCC1)O3` were 158 µM and 35.8%.
